CHOP inhibitor – CHOP inhibition in unfolded protein response; CHO-K1 CHOP-promoter luciferase, tunicamycin-induced, 15-18 h; AID 2732; inhibition, % at 10 µM; actives 3.8% (n = 220,000);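 active means compounds that reduced the stress-induced luciferase reporter signal by more than about 70% of percent inhibition, limit read from the data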
CSC inhib – blocks cancer stem cells | actives 1.1% (n = 300,000) | cancer stem cell-like cells viability, luminescence | inhibition, % at 7.5 µM; in the data active means inhibition above about 75%; tested in HMLE shEcad cells
GRIN3A LBD mod – modulators (binders) of human NR3A ligand-binding domain; NR3A LBD differential scanning fluorimetry, Tm shift; 0% = protein alone, 100% = glycine-bound protein; Tm shift relative to glycine control, % at 25 µM; actives 2.5% (n = 340,000);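 active means melting temperature shift of at least 10% of the positive control shift, at one fixed dose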
Beta apoptosis – blocks beta cell apoptosis; INS-1E cytokine-induced death, ATP luminescence, 48 h; percent of positive-control rescue, neutral wells zero; protection from apoptosis, % (test concentration not listed); actives 0.8% (n = 300,000);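 active means Every replicate reaches about 75%, or at least half do and their mean reaches it too, limit read from the data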;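 further: higher means more ATP so stronger rescue from cytokine killing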
T cruzi inh – T. cruzi replication inhibition | actives 1.4% (n = 300,000) | T. cruzi beta-gal in NIH3T3, luminescence, 90 h | inhibition, % (concentration not given with the values);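 active means mean inhibition across valid replicates above about 55%, limit read from the data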;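 further: signal also drops with host cell toxicity which is not excluded here; higher percent means less beta-gal luminescence so fewer parasites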
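Assay system: NIH/3T3 host cells with β-galactosidase reporter T. cruzi; input: 5,000 host fibroblasts per well; compound: single 50 nL compound addition per well in DMSO; timing: ≥90 h infection period, 3 h prior cell attachment; measured by: GalScreen β-gal luminescence, detergent lysis, 60 min; evaluation: percent inhibition of parasite-derived β-gal signal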
PREPL inhibitor – human PREPL enzyme inhibition; inhibition, % at 5.96 µM; AID 2751; actives 0.68% (n = 320,000); recombinant PREPL, fluorescence polarization activity-based probe; Q4J6C6; in the data active means inhibition above about 43%
Target sequence (Q4J6C6 whole entry, looked up): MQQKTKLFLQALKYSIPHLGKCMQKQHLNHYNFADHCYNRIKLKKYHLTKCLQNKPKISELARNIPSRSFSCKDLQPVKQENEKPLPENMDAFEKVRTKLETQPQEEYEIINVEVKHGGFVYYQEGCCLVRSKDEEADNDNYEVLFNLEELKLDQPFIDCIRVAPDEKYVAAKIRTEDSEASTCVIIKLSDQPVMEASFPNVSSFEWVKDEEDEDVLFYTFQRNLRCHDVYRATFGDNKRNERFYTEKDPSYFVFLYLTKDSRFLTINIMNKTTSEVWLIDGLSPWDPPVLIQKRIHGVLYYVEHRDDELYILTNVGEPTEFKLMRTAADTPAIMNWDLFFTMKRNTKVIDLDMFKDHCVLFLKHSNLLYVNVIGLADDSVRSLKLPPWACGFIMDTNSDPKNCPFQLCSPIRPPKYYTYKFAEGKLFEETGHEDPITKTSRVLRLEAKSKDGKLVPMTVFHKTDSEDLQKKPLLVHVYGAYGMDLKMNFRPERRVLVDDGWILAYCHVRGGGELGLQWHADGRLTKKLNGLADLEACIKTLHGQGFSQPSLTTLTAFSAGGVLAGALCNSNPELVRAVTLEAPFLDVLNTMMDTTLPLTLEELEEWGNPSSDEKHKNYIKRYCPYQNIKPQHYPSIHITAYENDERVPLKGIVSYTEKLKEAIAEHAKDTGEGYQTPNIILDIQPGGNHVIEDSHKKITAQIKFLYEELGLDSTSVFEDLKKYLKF
Numbers stand for hits; 0 = inactive; - = not tested or not shown. This is a sample that favours compounds with a hit; in the whole collection about 6.7% have one here.

SMILES | CHOP inhibitor | CSC inhib | GRIN3A LBD mod | Beta apoptosis | T cruzi inh | PREPL inhibitor
CC(C)(C)NC(=O)C(c1c[nH]c2ccccc12)N(C(=O)Cn1nnc(-c2ccc(Cl)cc2)n1)c1ccccc1F (stereo unspecified) | 0 | 0 | 0 | 0 | 55 | 0
Cc1oc2c(CN3CCCCC3C)c(O)ccc2c(=O)c1-c1ccc(Br)cc1 (stereo unspecified) | - | 0 | 0 | 0 | 0 | -
Cn1cccc1C(NC(=O)c1ccccc1)C(Cl)(Cl)Cl (stereo unspecified) | - | 0 | 0 | 0 | 0 | 0
Oc1ccc(Br)cc1-c1cc(-c2ccco2)[nH]n1 | 80 | 0 | 19 | 0 | 0 | 0
CCOc1ccc(Nc2ccnc3cc(Cl)ccc23)cc1 | 0 | 0 | 0 | 0 | 0 | 0
O=C(COc1cccc(C(F)(F)F)c1)Nc1cccc(S(=O)(=O)NC2=NCCCCC2)c1 | - | - | 0 | - | - | -
Clc1ccc(COc2cccc(CNCc3ccncc3)c2)cc1 | 0 | 0 | 0 | 0 | 70 | 0
CCOC(=O)c1c(NC(=O)CN2CCCc3ccccc32)sc(C(C)=O)c1C | 93 | 0 | 0 | 0 | 0 | 0
Cc1ccc(S(=O)(=O)Nc2ccc(NC(=O)CN3CCCCC3)c(Cl)c2)cc1 | 95 | 0 | 0 | 0 | 0 | 0
NS(=O)(=O)c1cccc(C(=O)OCC(=O)NC2CCCc3ccccc32)c1 (stereo unspecified) | - | 0 | 0 | 0 | - | 0
Cc1nn(C(=O)c2ccc3c(c2)OCO3)c(N)c1-c1ccccc1 | 0 | 0 | 0 | 0 | 0 | 0
Cc1ccnc(SCC(=O)Nc2sc3c(c2C#N)CCC(C(C)(C)C)C3)n1 (stereo unspecified) | 0 | 0 | 0 | 0 | 0 | 0
COc1c(C)cc(Br)cc1C(=O)Nc1ccccc1N1CCN(C(=O)c2ccccc2)CC1 | 0 | 0 | 0 | 0 | 66 | 0
CCSc1ccc2cc(OC)ccc2[n+]1CC | 0 | 0 | 0 | 0 | 54.7 | 0
O=C(CSc1nnc(-c2ccc(O)cc2)o1)Nc1cccc(O)c1 | - | 0 | 18 | 0 | 0 | 0
O=C(Nc1ccc(Cl)cc1F)c1cc(S(=O)(=O)N2CCCCC2)ccc1F | 0 | 0 | 13.4 | 0 | 0 | 0
Cc1ccccc1/C=N/N1CCN(c2ccccc2)CC1 | 0 | 0 | 13 | 0 | 0 | 0
CC(=O)Nc1cccc(/C(C)=N/Nc2ccc(S(=O)(=O)Nc3ccccc3C(=O)O)cc2[N+](=O)[O-])c1 | - | - | 14 | - | - | -
CCOC(=O)C1=C(CCl)NC(=O)NC1c1ccc2c(c1)OCO2 (stereo unspecified) | - | 0 | 0 | 0 | 0 | 0
CN(/N=C/c1cc(Cl)ccc1O)C1=NS(=O)(=O)c2ccccc21 | - | 0 | 11.8 | 0 | 0 | 0
O=C(NCCc1ccc(O)c(O)c1)C1COc2ccccc2O1 (stereo unspecified) | - | - | 0 | 0 | 0 | 0
COc1ccc(CCNS(=O)(=O)c2cccc(S(=O)(=O)N3CCCC3)c2)cc1OC | 0 | - | 14.2 | - | 0 | -
O=C(CSc1nnc(CNC(=O)c2ccco2)o1)Nc1ccccc1C(F)(F)F | - | 0 | 0 | 0 | 0 | 0
Cc1cccc(N2C(=O)/C(=C/c3cccnc3)SC2=S)c1 | 0 | 0 | 0 | 0 | 0 | 0
CCCOc1cccc(C2C(C(=O)c3cccs3)=C(O)C(=O)N2CCN2CCOCC2)c1 (stereo unspecified) | - | - | 0 | - | 0 | 0
SMILES | CHOP inhibitor | CSC inhib | GRIN3A LBD mod | Beta apoptosis | T cruzi inh | PREPL inhibitor
COc1ccc(C(=O)C2CCCN(Cc3c(F)ccc(F)c3F)C2)c(OC)c1 (stereo unspecified) | - | 0 | 0 | - | 0 | 0
Cc1cccc(N2CCN(C(=O)CCCOc3ccccc3)CC2)c1C | 84 | 0 | 0 | 0 | 0 | 0
CCc1ccc(/C=C/C(=O)c2cc(Br)ccc(=O)c2O)cc1 | 0 | 0 | 0 | 0 | 0 | 0
CCOC(=O)c1sc(NC(=O)c2c(C)nn(Cc3ccccc3)c2C)cc1C | 0 | - | 0 | 88 | - | 0
CCOC(=O)N1CCN(C(=O)c2cc(COc3cccc(C(F)(F)F)c3)on2)CC1 | - | 0 | 25 | - | 0 | 0
Cc1ccc(C)c(N(CC(=O)N2CCCC2)S(C)(=O)=O)c1 | - | 0 | 0 | 0 | 0 | 0
O=C(c1ccncc1)c1ccc(NS(=O)(=O)c2ccc(Br)s2)cc1 | 0 | 0 | 0 | 0 | 0 | 0
O=[N+]([O-])c1cc(C(F)(F)F)ccc1Sc1nccn1Cc1ccccc1 | 0 | 0 | 0 | 0 | 0 | 0
Fc1ccc(Oc2nc(-c3ccccn3)nc3ccccc23)cc1 | 0 | 0 | 0 | 77 | 0 | 0
CCOc1ccc(N(CC(=O)NCCC2=CCCCC2)S(=O)(=O)c2ccccc2)cc1 | 0 | 0 | 0 | 0 | 62 | 0
CC(=O)c1ccc(NC(=S)NCc2ccc(Cl)cc2Cl)cc1 | 0 | 0 | 16 | 0 | 0 | 0
Cc1ccc(-c2nc(N/N=C/c3cccnc3)c3ccccc3n2)cc1 | 0 | 0 | 0 | 76 | 0 | 0
Cc1cccc2c(=O)cc(C)n(Cc3ccccc3)c12 | 0 | 0 | 12.5 | 0 | 0 | 0
c1ccc(SCCOCCN2CCOCC2)cc1 | - | 0 | 0 | 0 | 0 | 0
CC(C)(C)NC(=O)C(c1ccco1)N(C(=O)Cn1nnc(-c2ccc(F)cc2)n1)c1ccccc1 (stereo unspecified) | - | 0 | 0 | - | - | 0
O=C(NC(=S)Nc1ccc(N2CCCCC2)c(Cl)c1)c1cccs1 | - | 81 | 0 | 0 | 0 | 0
COc1cc(-c2c(C#N)c(N)nc(SCc3ccncc3)c2C#N)cc(OC)c1OC | 0 | 0 | 0 | 0 | 0 | 0
Cc1ccc2nc(SCC(=O)c3ccc(Cl)s3)[nH]c2c1 | 71 | - | 0 | 0 | 0 | 0
O=C(CN1/C(=C(/O)c2ccccc2)C(=O)c2ccccc2S1(=O)=O)c1ccccc1 | 96 | 0 | 0 | 0 | 0 | 0
O=[N+]([O-])c1nn(-c2ccc3c(c2)OCCO3)n(O)c1=NCCCO | 0 | 0 | 0 | 0 | 76.9 | 0
CC1=CC2=NC(=O)/C(=C\c3cc(C)n(-c4ccc(F)cc4)c3C)C(=N)N2O1 | 0 | 0 | 0 | 0 | 0 | 0
CCOc1ccc(OCCSc2nnnn2C2CCCCC2)cc1 | 79.8 | 0 | 0 | 0 | 0 | 0
O=C(c1ccco1)N(CCCN1CCOCC1)c1nc(-c2ccc(Cl)cc2)cs1 | 0 | 0 | 0 | 0 | 67 | 0
COc1ccc(Cl)cc1N(CC(=O)N1CCCCCC1)S(C)(=O)=O | - | 0 | 0 | 0 | 0 | 0
Cc1ccccc1C(=O)Nc1ccc2c(C#N)c3nc4ccccc4nc3n2c1 | 96 | 0 | 0 | 0 | 0 | 0
SMILES | CHOP inhibitor | CSC inhib | GRIN3A LBD mod | Beta apoptosis | T cruzi inh | PREPL inhibitor
CN(C)CCCN(C(=O)c1ccc(S(=O)(=O)N2CCCC2)cc1)c1nc2c(F)cc(F)cc2s1 | - | 0 | - | - | 0 | 0
COc1cccc(-n2c(SCC(N)=O)nc3c([nH]c4ccccc43)c2=O)c1 | 0 | 0 | 0 | - | 0 | 0
O=C1CCC(C(=O)OCc2cc(=O)oc3ccc4ccccc4c23)=NN1 | 0 | 0 | 0 | 0 | 0 | 0
CC(/C=C1\SC(=S)N(CCC(=O)Nc2ccc(O)cc2)C1=O)=C\c1ccccc1 | - | 0 | 14 | 0 | 0 | 0
N#Cc1c(C(F)(F)F)cc(-c2ccccc2)nc1SCc1nc(N)nc(N2CCOCC2)n1 | 0 | 0 | 16 | 0 | 0 | 0
CCOC(=O)N1CCN(CC(O)COCCC23CC4CC(CC(C4)C2)C3)CC1 (stereo unspecified) | 0 | 0 | 0 | - | 68 | 0
